Experimental data from ChEMBL document CHEMBL1129428 (J Med Chem, 1996).
Where “and” joins values, the source holds several entries; their conditions need not be identical. Equal entries are not always repeated.

Columns and labels:
[1] = Compound was tested for toxicity after oral administration in rat by using neurotoxicity screen test after 0.25-24 hr; format: organism-based; settings: in vivo
How it was run: (§1)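 Rat neurotoxicity after oral dosing, observed at 0.25, 0.5, 1, 2, 4, 6, 8 and 24 h (8 h omitted for one compound).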

Mus musculus [2] = test: Anticonvulsant activity after intraperitoneal injection into mice measured in a maximal electroshock scree (MES) screen; format: functional
[3] = (§2) Protection index = TD50/ED50 (MES); format: ADME, organism-based; settings: rat, in vivo; read-out: PI
Rattus norvegicus [4] = test: Compound was tested for anticonvulsant activity after Oral Administration into Rats by using MES screen test after 4h,dose 12.5 mg/kg; number of rats out of four which were protected; format: functional
How it was run: (§3)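 Rats received the compound orally. […] Rats were tested in the MES screen at 0.25, 0.5, 1, 2 and 4 h. Each value is the number of rats protected out of 4. The test followed NINDS procedures.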

Rattus norvegicus [5] = test: Compound was tested for anticonvulsant activity after Oral Administration into rat by using MES screen test after 1 hr; format: functional
How it was run: (§4)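 Rats dosed orally, typically at 50 mg/kg first, then mostly 12.5 mg/kg (some compounds at 30 mg/kg), and tested by maximal electroshock. Four rats per compound, scored at 0.25, 0.5, 1, 2 and 4 h as the number of rats protected out of 4.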

Mus musculus [6] = test: Compound was tested for toxicity after intraperitoneal injection into mice by using toxicity screen test after 4 hr; format: organism-based; settings: in vivo, ip
How it was run: (§5)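 Mice injected intraperitoneally at 30, 100 and 300 mg/kg and examined 0.5 and 4 h afterwards. Each entry is the minimum dose giving activity (MES protection, scPTZ protection, or rotorod failure for neurotoxicity) in half or more of the mice. Activity is called absent if nothing occurs at 300 mg/kg.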

Rattus norvegicus [7] = test: Compound was tested for anticonvulsant activity after Oral Administration into Rats by using MES screen test after 2h,dose 12.5 mg/kg; number of rats out of four which were protected; format: functional; how it was run: as §3
Mus musculus [8] = test: Toxicity after intraperitoneal injection into mice by using toxicity screen test after 0.5 hr; format: organism-based; settings: in vivo, ip; how it was run: as §5
Rattus norvegicus [9] = test: Anticonvulsant activity after oral administration into rats; format: functional; parameters: concentration or dose not given beside the values
Rattus norvegicus [10] = test: Compound was tested for anticonvulsant activity after Oral Administration into Rats by using MES screen test after 0.25h,dose 12.5 mg/kg; No activity was demonstarted; format: functional, organism-based; parameters: dose 12.5 mg/kg; how it was run: as §3
Rattus norvegicus [11] = test: Compound was tested for anticonvulsant activity after Oral Administration into Rats by using MES screen test after 1h,dose 12.5 mg/kg; number of rats out of four which were protected; format: functional; how it was run: as §3
Mus musculus [12] = test: Anticonvulsant activity after intraperitoneal injection into mice by using MES screen test after 0.5 hr; format: functional
Rattus norvegicus [13] = test: Compound was tested for anticonvulsant activity after Oral Administration into Rats by using MES screen test after 0.5h,dose 12.50 mg/kg; number of rats out of four which were protected; format: functional; settings: dose 12.5 mg/kg; how it was run: as §3
Rattus norvegicus [14] = test: Compound was tested for anticonvulsant activity after Oral Administration into Rats by using MES screen test after 0.25h,dose 12.50 mg/kg; number of rats out of four which were protected; format: functional; settings: dose 12.5 mg/kg; how it was run: as §3
Rattus norvegicus [15] = test: Compound was tested for anticonvulsant activity after Oral Administration into rat by using MES screen test after 4 hr; format: functional; how it was run: as §4
Rattus norvegicus [16] = test: Compound was tested for anticonvulsant activity after Oral Administration into Rats by using MES screen test after 4h,dose 12.50 mg/kg; number of rats out of four which were protected; format: functional; settings: dose 12.5 mg/kg; how it was run: as §3
Rattus norvegicus [17] = test: Compound was tested for anticonvulsant activity after Oral Administration into Rats by using MES screen test after 2h,dose 12.50 mg/kg; number of rats out of four which were protected; format: functional; settings: dose 12.5 mg/kg; how it was run: as §3
Rattus norvegicus [18] = test: Compound was tested for anticonvulsant activity after Oral Administration into Rats by using MES screen test after 1h,dose 12.50 mg/kg; number of rats out of four which were protected; format: functional; settings: dose 12.5 mg/kg; how it was run: as §3
Mus musculus [19] = test: Compound was tested for anticonvulsant activity after intraperitoneal injection into mice by using MES screen test after 2 hr; format: functional; settings: ip
How it was run: (§6)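 Quantitative intraperitoneal mouse testing in the MES, scPTZ or rotorod neurotoxicity screens at the peak time given for each compound (0.25–2 h). ED50 or TD50 reported in mg/kg with 95% CI and slope (SE).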

Mus musculus [20] = test: Compound was tested for anticonvulsant activity after intraperitoneal injection into mice by using scPTZ screen test after 2 hr; format: functional; settings: ip; how it was run: as §6
[21] = Compound was tested for toxicity after oral administration in rat by using neurotoxicity screen test after 2 hr; format: organism-based; settings: in vivo; how it was run: as §1
[22] = Compound was tested for toxicity after intraperitoneal injection into mice by using neurotoxicity screen test after 1 hr; format: organism-based; settings: mouse, in vivo, ip; how it was run: as §6
Mus musculus [23] = test: Anticonvulsant activity after intraperitoneal injection into mice by using toxicity screen test after 0.5 hr; format: organism-based; settings: in vivo, ip
Rattus norvegicus [24] = test: Compound was tested for anticonvulsant activity after Oral Administration into rat by using MES screen test after 2 hr dose 12.5 mg/kg; format: functional
Mus musculus [25] = test: Anticonvulsant activity after intraperitoneal injection into mice by using scPTZ screen after 0.5 hr; format: functional
Mus musculus [26] = test: Compound was tested for anticonvulsant activity after intraperitoneal injection into mice by using MES screen test after 1 hr; format: functional; settings: ip; how it was run: as §6
[27] = Protection index = TD50/ED50; format: ADME; settings: read-out: PI
Rattus norvegicus [28] = species: Rattus norvegicus; test: as §2; format: ADME, organism-based; settings: in vivo
Rattus norvegicus [29] = test: Compound was tested for anticonvulsant activity after Oral Administration into rat by using MES screen test after 2 hr; format: functional; how it was run: as §4
[30] = Compound was tested for toxicity after intraperitoneal injection into mice by using neurotoxicity screen test after 2 hr; format: organism-based; settings: mouse, in vivo, ip; how it was run: as §6
[31] = Compound was tested for toxicity after oral administration in rat by using neurotoxicity screen test after 4 hr; format: organism-based; settings: in vivo; how it was run: as §1
Mus musculus [32] = test: Compound was tested for anticonvulsant activity after intraperitoneal injection into mice by using scPTZ screen test after 1 hr; format: functional; settings: ip; how it was run: as §6
[33] = Compound was tested for toxicity after intraperitoneal injection into mice by using neurotoxicity screen test after 0.5 hr; settings: mouse, in vivo, ip
Rattus norvegicus [34] = test: Compound was tested for anticonvulsant activity after Oral Administration into Rats by using MES screen test after 0.25h,dose 30 mg/kg; No activity was demonstarted; format: functional, organism-based; parameters: dose 30 mg/kg; how it was run: as §3
Rattus norvegicus [35] = test: Compound was tested for anticonvulsant activity after Oral Administration into Rats by using MES screen test after 0.5h,dose 30 mg/kg; number of rats out of four which were protected; format: functional; how it was run: as §3
Rattus norvegicus [36] = test: Compound was tested for anticonvulsant activity after Oral Administration into Rats by using MES screen test after 4h,dose 30 mg/kg; number of rats out of four which were protected; format: functional; how it was run: as §3
Rattus norvegicus [37] = test: Compound was tested for anticonvulsant activity after Oral Administration into Rats by using MES screen test after 2h,dose 30 mg/kg; number of rats out of four which were protected; format: functional; how it was run: as §3
Rattus norvegicus [38] = test: Compound was tested for anticonvulsant activity after Oral Administration into Rats by using MES screen test after 1h,dose 30 mg/kg; number of rats out of four which were protected; format: functional; how it was run: as §3

Row | Structure (SMILES) | TD50 [1] [mg/kg] | Dose (Mus musculus [2]) [mg/kg] | Activity (Rattus norvegicus [4]) | ED50 (Rattus norvegicus [5]) [mg/kg] | Dose (Mus musculus [6]) [mg/kg] | Activity (Rattus norvegicus [7]) | Dose (Mus musculus [8]) [mg/kg] | Activity (Rattus norvegicus [9]) | Activity (Rattus norvegicus [10]) | Activity (Rattus norvegicus [11]) | Dose (Mus musculus [12]) [mg/kg] | ED50 (Mus musculus [20]) [mg/kg] | Dose (Mus musculus [25]) [mg/kg] | further results
1 | Cc1cccc(Oc2ccc(/C=N/NC(N)=O)cc2)c1 | > 500 | 100 | 2 | 3.07 | 300 | 3 | 100 | 4 | No activity | 4 | 30 |  |  | selectivity ratio [3]: > 163
2 | NC(=O)N/N=C/c1ccc(Oc2ccc(Cl)cc2F)cc1 |  | 30 |  |  | 30 |  |  |  |  |  | 30 | > 45 |  | Activity (Rattus norvegicus [13]): 4; Activity (Rattus norvegicus [14]): 2; ED50 (Rattus norvegicus [15]): 1.13 mg/kg; Activity (Rattus norvegicus [16]): 4; Activity (Rattus norvegicus [17]): 4; Activity (Rattus norvegicus [18]): 4; ED50 (Mus musculus [19]): 3.31 mg/kg; TD50 at 2 h [21]: > 90 mg/kg; TD50 at 1 h [22]: 36.3 mg/kg; Dose (Mus musculus [23]): 100 mg/kg
3 | NC(=O)N/N=C/c1ccc(Oc2cc(F)ccc2F)cc1 |  | 300 | 1 |  | 300 |  | 300 | 1 | No activity | 1 | 100 |  | 100 | ED50 (Rattus norvegicus [24]): 11.4 mg/kg
4 | CC/C(=N/NC(N)=O)c1ccc(Oc2ccc(F)cc2)cc1 |  | 30 | 4 |  | 100 | 4 | 300 | 2 | No activity | 4 | 30 | 12.8 | 100 | ED50 (Mus musculus [26]): 5.46 mg/kg; selectivity ratio [27]: 2.75; PI (Rattus norvegicus [28]): 6.45 and 16.9; ED50 (Rattus norvegicus [29]): 4.25 mg/kg; TD50 at 2 h [30]: 35.3 mg/kg; TD50 at 4 h [31]: > 72 mg/kg
5 | O=C1NC(=O)C(c2ccccc2)(c2ccccc2)N1 [PHENYTOIN] | > 500 | 30 |  |  | 100 |  | 100 |  |  |  | 30 |  |  | ED50 (Mus musculus [32]): > 50 mg/kg; TD50 at 0.5 h [33]: 41.2 mg/kg
6 | C/C(=N/NC(N)=O)c1ccc(Sc2ccccc2)cc1 |  | 100 |  | 16.6 |  |  |  |  |  |  | 100 |  | 300 | Activity (Rattus norvegicus [34]): No activity; Activity (Rattus norvegicus [35]): 4; Activity (Rattus norvegicus [36]): 4; Activity (Rattus norvegicus [37]): 4; Activity (Rattus norvegicus [38]): 4
